Test results from article PMC2099187 (The Journal of Cell Biology, 2007).
“And” between values parts separate entries of the source, which are not always exact repeats. Equal entries are not always repeated.

Tests used:
HEK-AT1AR cells = assay: Resensitization of ATII-induced Ca2+ signaling; type: cell-based, human; settings: SM-19712 10 μM, 20 min and 2 h recovery
Procedure, shortened: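 HEK-AT1AR cells were exposed to ATII (100 nM) or vehicle for 1 h at 37°C, washed, and allowed to recover in agonist-free medium at 37°C. They were then rechallenged with ATII (100 nM) while [Ca2+]i was measured. The [Ca2+]i change is expressed as % of the vehicle-pretreated response. Inhibitor (10 μM) or DMSO was preincubated 20–60 min and kept in buffers throughout. Mean ± SE, n ≥ 3.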

HEK-B2R-V2RCT cells = assay: B2R-V2RCT recycling and colocalization with β-arrestin2-GFP; type: cell-based, human; settings: 2 h recovery, SM-19712 10 μM
Procedure, shortened: (§1)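 HEK cells stably expressing HA-tagged B2R or B2R-V2RCT were transiently transfected with β-arrestin2-GFP. Surface receptors were labelled with anti-HA11 (1:100, 30 min, 37°C), then given BK 100 nM for 10 min and recovered in BK-free medium (B2R 1 h; B2R-V2RCT 2 h). SM-19712 10 μM or DMSO was preincubated 20–60 min and kept throughout. Cells were PFA-fixed for confocal imaging; plasma-membrane fraction of fluorescence and colocalization coefficient (0–1) were scored in >20 cells/experiment, n ≥ 3.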

[1] = target: T1, recombinant human (rh) ECE-1 (Homo sapiens, UniProt P42892); assay: Peptide degradation by rhECE-1; type: biochemical; settings: inhibitor 100 μM
T1 sequence (P42892 1-770): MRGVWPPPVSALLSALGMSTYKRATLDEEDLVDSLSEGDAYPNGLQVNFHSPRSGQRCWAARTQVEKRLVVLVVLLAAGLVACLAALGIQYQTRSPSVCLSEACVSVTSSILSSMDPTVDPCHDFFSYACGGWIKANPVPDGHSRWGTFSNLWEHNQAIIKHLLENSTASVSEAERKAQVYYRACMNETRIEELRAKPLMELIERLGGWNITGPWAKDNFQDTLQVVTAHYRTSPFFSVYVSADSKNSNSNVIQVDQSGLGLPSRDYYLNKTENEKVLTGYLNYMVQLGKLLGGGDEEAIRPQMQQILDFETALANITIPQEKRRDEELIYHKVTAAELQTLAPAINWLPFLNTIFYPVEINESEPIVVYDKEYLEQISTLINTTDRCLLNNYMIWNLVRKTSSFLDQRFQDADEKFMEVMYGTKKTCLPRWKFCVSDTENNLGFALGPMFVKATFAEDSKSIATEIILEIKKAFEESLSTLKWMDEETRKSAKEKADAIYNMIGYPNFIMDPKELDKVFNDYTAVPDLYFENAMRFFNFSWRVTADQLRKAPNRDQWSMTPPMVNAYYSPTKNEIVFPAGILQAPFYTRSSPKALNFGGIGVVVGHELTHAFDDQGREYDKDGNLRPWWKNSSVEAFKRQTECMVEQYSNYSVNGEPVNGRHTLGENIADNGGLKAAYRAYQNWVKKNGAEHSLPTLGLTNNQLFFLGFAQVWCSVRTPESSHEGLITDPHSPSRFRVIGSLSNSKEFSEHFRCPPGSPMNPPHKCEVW
Procedure, shortened: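 Where used, the ECE-1 inhibitor (100 μM) was preincubated with enzyme on ice for 30 min at matching pH before substrate was added. Products were resolved by reversed-phase HPLC and identified by MALDI TOF/TOF mass spectrometry.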

HEK-CLR-RAMP1 cells [2] = assay: CGRP-induced Ca2+ signaling, desensitization and resensitization; type: cell-based, human; settings: SM-19712 10 μM
Procedure, shortened: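 HEK-CLR-RAMP1 cells were loaded with Fura-2AM; [Ca2+]i read at 37°C. Single challenge used CGRP 30 nM. For desensitization/resensitization: CGRP 100 nM or vehicle (1 h, 37°C), wash, 0–6 h recovery, CGRP 30 nM rechallenge. Variants: SM-19712 10 μM (20–60 min preincubation, kept throughout); ECE-1 or non-targeting siRNA pools, 72 h; transient ECE-1a-d-GFP. Response given as % of vehicle-treated cells, n ≥ 3.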

HEK-CLR-RAMP1 cells [3] = assay: CLR and RAMP1 endocytosis and recycling; type: cell-based, human
Procedure, shortened: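 Surface CLR and RAMP1 on HEK-CLR-RAMP1 cells were antibody-labelled via HA11 and Myc epitopes (1:100, 30 min, 37°C). Cells then received CGRP 100 nM for 1 h, were washed, and recovered 0–6 h in CGRP-free medium. Cells were either treated with SM-19712 10 μM (20–60 min preincubation, kept throughout) or transfected 72 h earlier with ECE-1 vs non-targeting siRNA. Confocal scoring gave % total cellular fluorescence at plasma membrane at 6 h.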

HEK cells = assay: BK-induced Ca2+ signaling, desensitization and resensitization; type: cell-based, human; settings: SM-19712 10 μM
Procedure, shortened: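 HEK cells with native B2R were loaded with Fura-2AM and [Ca2+]i read at 37°C, on coverslips or in suspension. Cells were preincubated with BK 100 nM or vehicle (10 min, 37°C), washed, recovered 0–120 min, then rechallenged with BK 100 nM. SM-19712 10 μM, bafilomycin A1 0.15 or 1 μM, or DMSO was preincubated 20–60 min and kept in buffers throughout.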

HEK-B2R cells = assay: B2R recycling and colocalization with β-arrestin2-GFP; type: cell-based, human; settings: SM-19712 10 μM
Procedure, shortened: as §1

HEK-CLR-RAMP1 cells [4] = assay: Endocytosis and degradation of internalized 125I-His8-CGRP; type: cell-based, human; settings: 30 min after internalization; SM-19712 10 μM, bafilomycin A1 0.15 or 1 μM
A549 cells = assay: Resensitization of ATII-induced Ca2+ signaling; type: cell-based, human; settings: ATII 1 μM 1 h, 1 h recovery; SM-19712 10 μM; endogenous AT1AR and ECE-1
Procedure, shortened: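 A549 cells (native AT1AR, ECE-1) were loaded with Fura-2AM for [Ca2+]i at 37°C. They were preincubated with ATII 1 μM or vehicle (1 h, 37°C), washed, recovered 1 h, then rechallenged with ATII 1 μM. SM-19712 10 μM or DMSO was preincubated 20–60 min and kept throughout. Response was expressed as % of vehicle-treated cells.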

Compound: Cc1nn(-c2ccccc2)c(NC(=O)NS(=O)(=O)c2ccc(Cl)cc2)c1C#N.[Na] [SM-19712]
- Effect on resensitization of ATII-induced Ca2+ signaling (HEK-AT1AR cells): did not affect resensitization at either time
- Change of colocalization coefficient of B2R-V2RCT with β-arrestin2 (HEK-B2R-V2RCT cells): twofold increase
- Effect on localization of B2R-V2RCT during recovery (HEK-B2R-V2RCT cells; BK 100 nM 10 min): causing it retention in endosomes with β-arrestin2
- Reduction of recycling of B2R-V2RCT (HEK-B2R-V2RCT cells; BK 100 nM 10 min): ~50% and > 50%
- Effect on rhECE-1 degradation of CGRP ([1]; preincubated with ECE-1 on ice 30 min, pH 5.5): abolished
- Effect on rhECE-1 degradation of BK ([1]; rhECE-1 83 nM, pH 5.5 and 7.4): prevented this degradation
- Effect on response to a single challenge with CGRP ([Ca2+]i) (HEK-CLR-RAMP1 cells [2]; CGRP 30 nM): did not affect magnitude or duration
- Effect on desensitization of CGRP-induced Ca2+ signaling (HEK-CLR-RAMP1 cells [2]): did not affect desensitization
- Effect on resensitization of CGRP-induced Ca2+ signaling (HEK-CLR-RAMP1 cells [2]; 0–6 h recovery): strongly inhibited resensitization at all times
- Inhibition of recycling of CLR (CLR at the plasma membrane) (HEK-CLR-RAMP1 cells [3]; 6 h recovery after CGRP 100 nM 1 h, SM-19712 10 μM, siRNA 72 h): > 50%
- Effect on localization of CLR/RAMP1 after recovery in CGRP-free medium (HEK-CLR-RAMP1 cells [3]; CGRP 100 nM 1 h, wash, 6 h recovery): caused their retention in endosomes even at 6 h
- Effect on response to a single BK challenge ([Ca2+]i) (HEK cells; BK 100 nM, thiorphan 1 μM, phosphoramidon 1 μM): did not affect responses to a single BK challenge
- Effect on desensitization of BK-induced Ca2+ signaling (HEK cells; bafilomycin A1 0.15 or 1 μM): had no effect
- Effect on resensitization of BK-induced Ca2+ signaling (HEK cells; bafilomycin A1 0.15 or 1 μM, 0–120 min recovery): had no effect
- Effect on colocalization coefficient of β-arrestin2 and B2R (HEK-B2R cells; 1 h recovery): did not affect colocalization with B2R
- Reduction of recycling of B2R (HEK-B2R cells; BK 100 nM 10 min, 1 h recovery): < 10%
- Effect on BK-induced trafficking of B2R and β-arrestin2 (HEK-B2R cells; BK 100 nM 10 min, 60 min recovery): did not affect this trafficking
- Effect on degradation of internalized 125I-His8-CGRP (HEK-CLR-RAMP1 cells [4]): prevented degradation
- Effect on resensitization of responses to ATII (A549 cells): did not affect resensitization
